Assay results reported in ChEMBL document CHEMBL3259540, “Design, synthesis and molecular docking studies of novel N-benzenesulfonyl-1,2,3,4-tetrahydroisoquinoline-based triazoles with potential anticancer activity” (Eur J Med Chem, 2014).

Test system: not listed separately
Assay: Cytotoxicity against human HuCCa1 cells after 48 hrs by MTT assay
Assay type: functional, cell-based
Conditions: HuCC-A1, 48 h
Outline: (§1)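 Adherent cells seeded at 10,000–20,000 per well and held 24 h at 37 °C in 5% CO2. Serial dilutions of compound were then added, with etoposide and/or doxorubicin as positive controls and DMSO as negative control. After 48 h of continuous exposure, survival was read by MTT. IC50 was the concentration giving 50% growth inhibition relative to the DMSO control.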
With `O=Cc1ccc(OCc2cn(-c3ccc(S(=O)(=O)N4CCc5ccccc5C4)cc3)nn2)cc1` the IC50 was over 50 µg/mL. In the case of `COc1cc2c(cc1OC)CN(S(=O)(=O)c1ccc(-n3cc(COc4ccc(C)cc4)nn3)cc1)CC2`, the IC50 is reported as over 50 µg/mL. Compound `O=S(=O)(c1ccc(-n2cc(CO)nn2)cc1)N1CCc2ccccc2C1` has an IC50 of 51.4 µM. Work on `COc1cc2c(cc1OC)CN(S(=O)(=O)c1ccc(-n3cc(COc4ccccc4)nn3)cc1)CC2` yielded an IC50 of over 50 µg/mL. With `Cc1ccccc1OCc1cn(-c2ccc(S(=O)(=O)N3CCc4ccccc4C3)cc2)nn1` the IC50 was over 50 µg/mL. For `CC(=O)c1ccccc1OCc1cn(-c2ccc(S(=O)(=O)N3CCc4ccccc4C3)cc2)nn1`, the IC50 was 30.2 µM. Compound `COc1cc2c(cc1OC)CN(S(=O)(=O)c1ccc(-n3cc(COc4ccccc4C(C)=O)nn3)cc1)CC2` has an IC50 of over 50 µg/mL. For `COc1cccc2c1C(=O)c1c(O)c3c(c(O)c1C2=O)C[C@@](O)(C(=O)CO)C[C@@H]3O[C@H]1C[C@H](N)[C@H](O)[C@H](C)O1` [DOXORUBICIN], the IC50 was 0.83 µM. With `COC(=O)c1ccccc1OCc1cn(-c2ccc(S(=O)(=O)N3CCc4ccccc4C3)cc2)nn1` the IC50 was 0.63 µM. `COc1cc2c(cc1OC)CN(S(=O)(=O)c1ccc(-n3cc(COc4ccc([N+](=O)[O-])cc4)nn3)cc1)CC2` gave an IC50 of over 50 µg/mL. In the case of `COc1cc2c(cc1OC)CN(S(=O)(=O)c1ccc(-n3cc(COc4ccc5ccccc5c4)nn3)cc1)CC2`, the IC50 is reported as over 50 µg/mL.

Test system: HepG2
Assay: Cytotoxicity against human HepG2 cells after 48 hrs by MTT assay
Assay type: functional, cell-based
Conditions: HepG2, 48 h
Outline: as §1
For `O=Cc1ccc(OCc2cn(-c3ccc(S(=O)(=O)N4CCc5ccccc5C4)cc3)nn2)cc1`, the IC50 was 5.27 µM. `COc1cc2c(cc1OC)CN(S(=O)(=O)c1ccc(-n3cc(COc4ccc(C)cc4)nn3)cc1)CC2` showed an IC50 of 0.56 µM. In the case of `O=S(=O)(c1ccc(-n2cc(CO)nn2)cc1)N1CCc2ccccc2C1`, the IC50 is reported as over 50 µg/mL. `COc1cc2c(cc1OC)CN(S(=O)(=O)c1ccc(-n3cc(COc4ccccc4)nn3)cc1)CC2` showed an IC50 of 2.57 µM. `Cc1ccccc1OCc1cn(-c2ccc(S(=O)(=O)N3CCc4ccccc4C3)cc2)nn1` showed an IC50 of over 50 µg/mL. For `CC(=O)c1ccccc1OCc1cn(-c2ccc(S(=O)(=O)N3CCc4ccccc4C3)cc2)nn1`, the IC50 was 19.1 µM. `COc1cc2c(cc1OC)CN(S(=O)(=O)c1ccc(-n3cc(COc4ccccc4C(C)=O)nn3)cc1)CC2` showed an IC50 of over 50 µg/mL. `COC(=O)c1ccccc1OCc1cn(-c2ccc(S(=O)(=O)N3CCc4ccccc4C3)cc2)nn1` showed an IC50 of 12.4 µM. In the case of `COc1cc2c(cc1OC)CN(S(=O)(=O)c1ccc(-n3cc(COc4ccc([N+](=O)[O-])cc4)nn3)cc1)CC2`, the IC50 is reported as over 50 µg/mL. `COc1cc2c(cc1OC)CN(S(=O)(=O)c1ccc(-n3cc(COc4ccc5ccccc5c4)nn3)cc1)CC2` gave an IC50 of 1.26 µM.

Test system: A549
Assay: Cytotoxicity against human A549 cells after 48 hrs by MTT assay
Assay type: functional, cell-based
Conditions: A549, 48 h
Outline: as §1
Work on `O=Cc1ccc(OCc2cn(-c3ccc(S(=O)(=O)N4CCc5ccccc5C4)cc3)nn2)cc1` yielded an IC50 of 59.1 µM. For `COc1cc2c(cc1OC)CN(S(=O)(=O)c1ccc(-n3cc(COc4ccc(C)cc4)nn3)cc1)CC2`, the IC50 was over 50 µg/mL. `O=S(=O)(c1ccc(-n2cc(CO)nn2)cc1)N1CCc2ccccc2C1` showed an IC50 of over 50 µg/mL. Compound `COc1cc2c(cc1OC)CN(S(=O)(=O)c1ccc(-n3cc(COc4ccccc4)nn3)cc1)CC2` has an IC50 of over 50 µg/mL. Work on `Cc1ccccc1OCc1cn(-c2ccc(S(=O)(=O)N3CCc4ccccc4C3)cc2)nn1` yielded an IC50 of 66.3 µM. Work on `CC(=O)c1ccccc1OCc1cn(-c2ccc(S(=O)(=O)N3CCc4ccccc4C3)cc2)nn1` yielded an IC50 of 14.9 µM. In the case of `COc1cc2c(cc1OC)CN(S(=O)(=O)c1ccc(-n3cc(COc4ccccc4C(C)=O)nn3)cc1)CC2`, the IC50 is reported as over 50 µg/mL. Work on `COC(=O)c1ccccc1OCc1cn(-c2ccc(S(=O)(=O)N3CCc4ccccc4C3)cc2)nn1` yielded an IC50 of 0.57 µM. Work on `COc1cc2c(cc1OC)CN(S(=O)(=O)c1ccc(-n3cc(COc4ccc([N+](=O)[O-])cc4)nn3)cc1)CC2` yielded an IC50 of over 50 µg/mL. In the case of `COc1cc2c(cc1OC)CN(S(=O)(=O)c1ccc(-n3cc(COc4ccc5ccccc5c4)nn3)cc1)CC2`, the IC50 is reported as over 50 µg/mL.

Test system: Vero
Assay: Cytotoxicity against african green monkey Vero cells after 4 days by GFP detection method
Assay type: cell-based
Conditions: Chlorocebus sabaeus, 96 h
Outline: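 Cells at 3.3 × 10^4 cells/mL were added to compounds prediluted in 0.5% DMSO. Plates were incubated 4 days at 37 °C in 5% CO2, and GFP fluorescence was read from the plate bottom.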
`O=Cc1ccc(OCc2cn(-c3ccc(S(=O)(=O)N4CCc5ccccc5C4)cc3)nn2)cc1` gave an IC50 of over 50 µg/mL. With `COc1cc2c(cc1OC)CN(S(=O)(=O)c1ccc(-n3cc(COc4ccc(C)cc4)nn3)cc1)CC2` the IC50 was over 50 µg/mL. In the case of `O=S(=O)(c1ccc(-n2cc(CO)nn2)cc1)N1CCc2ccccc2C1`, the IC50 is reported as over 50 µg/mL. With `COc1cc2c(cc1OC)CN(S(=O)(=O)c1ccc(-n3cc(COc4ccccc4)nn3)cc1)CC2` the IC50 was over 50 µg/mL. In the case of `Cc1ccccc1OCc1cn(-c2ccc(S(=O)(=O)N3CCc4ccccc4C3)cc2)nn1`, the IC50 is reported as over 50 µg/mL. With `CC(=O)c1ccccc1OCc1cn(-c2ccc(S(=O)(=O)N3CCc4ccccc4C3)cc2)nn1` the IC50 was over 50 µg/mL. For `COc1cc2c(cc1OC)CN(S(=O)(=O)c1ccc(-n3cc(COc4ccccc4C(C)=O)nn3)cc1)CC2`, the IC50 was 37.2 µM. For `COC(=O)c1ccccc1OCc1cn(-c2ccc(S(=O)(=O)N3CCc4ccccc4C3)cc2)nn1`, the IC50 was 4.98 µM. Compound `COc1cc2c(cc1OC)CN(S(=O)(=O)c1ccc(-n3cc(COc4ccc([N+](=O)[O-])cc4)nn3)cc1)CC2` has an IC50 of over 50 µg/mL. `COc1cc2c(cc1OC)CN(S(=O)(=O)c1ccc(-n3cc(COc4ccc5ccccc5c4)nn3)cc1)CC2` gave an IC50 of over 50 µg/mL.

Test system: HepG2
Assay: Ratio of etoposide IC50 to compound IC50 for human HepG2 cells after 48 hrs by MTT assay
Assay type: functional
Conditions: not given
In the case of `COc1cc2c(cc1OC)CN(S(=O)(=O)c1ccc(-n3cc(COc4ccc(C)cc4)nn3)cc1)CC2`, the “Ratio IC50” value is reported as 53.9.

Test system: HepG2
Assay: Ratio of doxorubicin IC50 to compound IC50 for human HepG2 cells after 48 hrs by MTT assay
Assay type: functional
Conditions: not given
For `COc1cc2c(cc1OC)CN(S(=O)(=O)c1ccc(-n3cc(COc4ccc(C)cc4)nn3)cc1)CC2`, the “Ratio IC50” value was 1.4.

Test system: not listed separately
Assay: Cytotoxicity against human MOLT3 cells after 48 hrs by XTT assay
Conditions: MOLT-3, 48 h
`O=Cc1ccc(OCc2cn(-c3ccc(S(=O)(=O)N4CCc5ccccc5C4)cc3)nn2)cc1` gave an IC50 of over 50 µg/mL. For `COc1cc2c(cc1OC)CN(S(=O)(=O)c1ccc(-n3cc(COc4ccc(C)cc4)nn3)cc1)CC2`, the IC50 was over 50 µg/mL. Work on `O=S(=O)(c1ccc(-n2cc(CO)nn2)cc1)N1CCc2ccccc2C1` yielded an IC50 of over 50 µg/mL. For `COc1cc2c(cc1OC)CN(S(=O)(=O)c1ccc(-n3cc(COc4ccccc4)nn3)cc1)CC2`, the IC50 was over 50 µg/mL. Work on `Cc1ccccc1OCc1cn(-c2ccc(S(=O)(=O)N3CCc4ccccc4C3)cc2)nn1` yielded an IC50 of over 50 µg/mL. `CC(=O)c1ccccc1OCc1cn(-c2ccc(S(=O)(=O)N3CCc4ccccc4C3)cc2)nn1` showed an IC50 of 21.9 µM. In the case of `COc1cc2c(cc1OC)CN(S(=O)(=O)c1ccc(-n3cc(COc4ccccc4C(C)=O)nn3)cc1)CC2`, the IC50 is reported as over 50 µg/mL. Work on `COC(=O)c1ccccc1OCc1cn(-c2ccc(S(=O)(=O)N3CCc4ccccc4C3)cc2)nn1` yielded an IC50 of 18.6 µM. With `COc1cc2c(cc1OC)CN(S(=O)(=O)c1ccc(-n3cc(COc4ccc([N+](=O)[O-])cc4)nn3)cc1)CC2` the IC50 was over 50 µg/mL. With `COc1cc2c(cc1OC)CN(S(=O)(=O)c1ccc(-n3cc(COc4ccc5ccccc5c4)nn3)cc1)CC2` the IC50 was 36.4 µM.
